From ChEMBL document CHEMBL1142554, “Lyngbyastatin 2 and norlyngbyastatin 2, analogues of dolastatin G and nordolastatin G from the marine cyanobacterium Lyngbya majuscula” (J Nat Prod, 1999)
Converted amounts (≈) assume the structure as drawn. The source made the active and inactive calls. No cut-off for these calls is given here. Starred links: 1 amine or outer side, 2 acyl side, 3 side chain; linkers in the order of their positions; H or OH if unused. Positions of bridges follow the written chain, without caps; N, C: chain ends. Non-standard residues stand in square brackets, D forms with d. Residues, ends and D or L forms follow the SMILES beside them. X1 = CC[C@H](CCC[C@@H](O)[C@@H](C)C(=O)O[C@H](C)[C@@H](C)C/C=C(C)/C(=C\C(=O)[*:1])OC)O[*:2]; X2 = CC[C@H](CCC[C@@H](O)[C@@H](C)C(=O)O[C@H](C)[C@@H](C)C/C=C(\C)C(=O)CC(=O)[*:1])O[*:2]; NMeI = CC[C@H](C)[C@H](NC)C(=O)O; NMeV = CN[C@H](C(=O)O)C(C)C; NMeS = CN[C@@H](CO)C(=O)O

Experiments:
KB = experiment: Cytotoxicity against human KB cells; assay type: functional, cell-based
[1] = biological target: T1, DNA topoisomerase 1 (Homo sapiens) (UniProt P11387); experiment: Inhibition of topoisomerase 1
T1 sequence (whole entry): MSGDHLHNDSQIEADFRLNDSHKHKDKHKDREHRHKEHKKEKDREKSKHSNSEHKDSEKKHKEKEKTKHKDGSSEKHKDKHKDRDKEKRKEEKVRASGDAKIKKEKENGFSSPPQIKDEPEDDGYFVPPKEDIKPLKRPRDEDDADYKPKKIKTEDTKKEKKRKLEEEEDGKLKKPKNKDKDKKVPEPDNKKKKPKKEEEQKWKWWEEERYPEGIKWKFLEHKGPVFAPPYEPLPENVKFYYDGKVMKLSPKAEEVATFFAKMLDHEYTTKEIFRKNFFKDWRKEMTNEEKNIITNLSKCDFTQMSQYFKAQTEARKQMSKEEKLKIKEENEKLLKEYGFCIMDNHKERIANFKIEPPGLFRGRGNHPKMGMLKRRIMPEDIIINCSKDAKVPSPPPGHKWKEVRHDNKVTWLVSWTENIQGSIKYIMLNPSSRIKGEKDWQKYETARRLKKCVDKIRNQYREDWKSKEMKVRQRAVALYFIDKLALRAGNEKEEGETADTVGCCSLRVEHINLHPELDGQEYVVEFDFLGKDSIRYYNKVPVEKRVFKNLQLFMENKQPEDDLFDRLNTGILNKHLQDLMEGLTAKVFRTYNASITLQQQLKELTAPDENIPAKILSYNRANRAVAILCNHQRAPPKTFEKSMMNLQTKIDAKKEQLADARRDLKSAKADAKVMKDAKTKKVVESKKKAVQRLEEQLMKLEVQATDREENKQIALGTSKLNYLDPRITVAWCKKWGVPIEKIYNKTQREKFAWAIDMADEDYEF

MC-38 = experiment: Cytotoxicity against mouse C38 cells at 1.8 mg/kg by in vivo assay; assay type: functional, organism-based; design: dose 1.8 mg/kg
Summary of the method: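 In vivo mouse model bearing the murine colon adenocarcinoma C38, with compound dosed at 1.8 mg/kg or lower.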

[2] = Inhibition of microtubule assembly
LoVo = experiment: Cytotoxicity against human LoVo cells; assay type: functional, cell-based
Mus musculus = organism: Mus musculus; experiment: Toxicity in mouse; assay type: organism-based; settings: in vivo
[3] = Inhibition of microfilament assembly

With `CC[C@@H]1CCC[C@@H](O)[C@@H](C)C(=O)O[C@H](C)[C@@H](C)C/C=C(C)/C(OC)=C\C(=O)N(C)[C@@H]([C@@H](C)CC)C(=O)N(C)[C@@H](C(C)C)C(=O)N(C)[C@@H](COC)C(=O)N2CCC[C@H]2C(=O)N(C)[C@@H](C(C)C)C(=O)N2CCC[C@H]2C(=O)O1` [LYNGBYASTATIN 2] ([NMeI][NMeV][NMeS](Me)P[NMeV]P; linker N-C via X1) the IC50 (KB) was 0.02 mg/L (≈ 0.0189 µM), the Activity [1] was “inactive” and the Activity (MC-38) was “inactive”. The Activity [2] was “inactive”, the IC50 (LoVo) was 0.014 mg/L (≈ 0.0132 µM) and the LD100 (Mus musculus) was 3 mg/kg. The Activity [3] was “inactive”.
In the case of `CC[C@@H]1CCC[C@@H](O)[C@@H](C)C(=O)O[C@H](C)[C@@H](C)C/C=C(\C)C(=O)CC(=O)N(C)[C@@H]([C@@H](C)CC)C(=O)N(C)[C@@H](C(C)C)C(=O)N(C)[C@@H](COC)C(=O)N2CCC[C@H]2C(=O)N(C)[C@@H](C(C)C)C(=O)N2CCC[C@H]2C(=O)O1` [NORLYNGBYASTATIN 2] ([NMeI][NMeV][NMeS](Me)P[NMeV]P; linker N-C via X2), the IC50 (KB) is reported as 0.93 mg/L (≈ 0.89 µM), the Activity [1] is reported as “inactive” and the Activity [2] is reported as “inactive”. The IC50 (LoVo) was 0.475 mg/L (≈ 0.454 µM) and the Activity [3] was “inactive”.
